The values that follow come from ChEMBL document CHEMBL2163224, “In silico discovery of a compound with nanomolar affinity to antithrombin causing partial activation and increased heparin affinity” (J Med Chem, 2012).

The source made the active and inactive calls. No cut-off for these calls is given here.

The species entered for assay [1] is Homo sapiens. The assay can be described thus: Induction of conformational changes in purified human antithrombin assessed as induction of antithrombin polymer formation up to 14.8 uM at 37 or 42 degC incubated for 2 days in presence of urea by native PAGE. The method in brief: (§1)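 Antithrombin incubated with compound up to 14.8 μM at 37 or 42 °C for 2 days; latent form and polymers assessed by immunoelectrophoresis on 8% (w/v) nondenaturing PAGE with or without 7 M urea.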

For assay [2], the species on record is Homo sapiens. The assay can be described thus: Activation of antithrombin in healthy human plasma assessed as inhibition of S-2238 hydrolysis at 148 uM incubated for 5 mins in presence of 1 uM unfractionated heparin. The format is cell-free. The arrangement: scale not given: the % may be the effect or the level left.
Assay [3] is filed under the species Homo sapiens. The assay can be described thus: Activation of purified human antithrombin-low affinity heparin interaction assessed as antithrombin-mediated inhibition of factor 10a by measuring as second order association rate constant for chromogenic substrate hydrolysis at 1 uM by microplate reader based assay.
Assay [4] is filed under the species Homo sapiens. The assay can be described thus: Activation of purified human antithrombin-low affinity heparin interaction assessed as antithrombin-mediated inhibition of thrombin by measuring as second order association rate constant for chromogenic substrate hydrolysis at 1 uM by microplate reader based assay.
For assay [5], the species on record is Homo sapiens. The assay can be described thus: Induction of conformational changes in purified human antithrombin assessed as induction of antithrombin polymer formation up to 14.8 uM at 37 or 42 degC incubated for 2 days in absence of urea by native PAGE. The method in brief: as §1
The species entered for assay [6] is Homo sapiens. The assay can be described thus: Induction of conformational changes in purified human antithrombin assessed as induction of transition latent conformation up to 14.8 uM at 37 or 42 degC incubated for 2 days in absence of urea by native PAGE. The method in brief:
as §1

Assay [7] concerns the target T1, Antithrombin (Homo sapiens) (UniProt Q15950).
T1 sequence (whole entry): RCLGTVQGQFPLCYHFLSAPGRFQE
The assay can be described thus: Activation of purified human antithrombin-unfractionated heparin assessed as change in antithrombin intrinsic fluorescence at 37 uM by fluorescence spectrophotometry relative to untreated heparin control. The method in brief: (§2)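 Antithrombin intrinsic fluorescence emission at 340 nm titrated with UFH (alone or after antithrombin preincubation with 37 μM compound) at room temperature, I = 0.15, 20 mM NaPO4, 100 mM NaCl, 0.1 mM EDTA, 0.1% PEG 8000, pH 7.4. Each point averaged from 100 readings at 1 s intervals; Kd obtained by data fitting.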

The species named for assay [8] is Homo sapiens. The assay can be described thus: Activation of citrullinated human antithrombin-mediated inhibition of factor 10a assessed as chromogenic substrate hydrolysis at 14.8 uM in presence of rabbit skeletal muscle […]. Also on record: scale not given: the % may be the effect or the level left. The method in brief:
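Plasma-purified antithrombin (1 mg/mL) incubated with rabbit skeletal muscle PAD IV (50:1 molar ratio antithrombin/PAD) ± 14.8 μM compound in 100 mM Tris-HCl, 5 mM CaCl2, pH 7.4, 37 °C, 15 min; stopped with 50 mM EDTA. Residual anti-FXa activity by chromogenic assay with heparin, bovine FXa, S-2765, A405. Two experiments in triplicate, % of antithrombin alone.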

Assay [9] in a line: Binding affinity to purified human antithrombin at 128 uM by isothermal titration calorimetry.
For assay [10], the species on record is Homo sapiens. The assay can be described thus: Induction of conformational changes in purified human antithrombin assessed as induction of transition latent conformation up to 14.8 uM at 37 or 42 degC incubated for 2 days in presence of urea by native PAGE. The method in brief: as §1
The species entered for assay [11] is Homo sapiens. The assay can be described thus: Activation of purified human antithrombin-high affinity heparin interaction assessed as antithrombin-mediated inhibition of factor 10a by measuring as second order association rate constant for chromogenic substrate hydrolysis at 1 uM by microplate reader based assay.
For assay [12], the species on record is Homo sapiens. The assay can be described thus: Activation of antithrombin L99F mutant in type 2 antithrombin deficiency patient plasma assessed as inhibition of S-2238 hydrolysis at 148 uM incubated for 5 mins in presence of 1 uM unfractionated heparin (reference value: 33.22 +/- 2.93%). The format is cell-free. The arrangement: scale not given: the % may be the effect or the level left.

Assay [13] is filed under the species Homo sapiens. The assay can be described thus: Activation of purified human antithrombin-mediated inhibition of thrombin assessed as second order association rate constant for chromogenic substrate hydrolysis by microplate reader based assay.
Assay [14] is described as follows: Activation of purified human antithrombin-unfractionated heparin interaction assessed as change in antithrombin intrinsic fluorescence by fluorescence spectrophotometry. The essentials:
as §2

The species named for assay [15] is Homo sapiens. The assay can be described thus: Activation of purified human antithrombin-mediated inhibition of factor 10a assessed as second order association rate constant for chromogenic substrate hydrolysis by microplate reader based assay.
Assay [16] is filed under the species Homo sapiens. The assay can be described thus: Activation of antithrombin in healthy human plasma assessed as inhibition of S-2238 hydrolysis at 148 uM incubated for 5 mins in presence of mouse Py-4-1 cells. The format is cell-free. Also on record: scale not given: the % may be the effect or the level left.
The species entered for assay [17] is Homo sapiens. The assay can be described thus: Activation of purified human antithrombin-high affinity heparin interaction assessed as antithrombin-mediated inhibition of thrombin by measuring as second order association rate constant for chromogenic substrate hydrolysis at 1 uM by microplate reader based assay.
The species entered for assay [18] is Homo sapiens. The assay can be described thus: Activation of antithrombin L99F mutant in type 2 antithrombin deficiency patient plasma assessed as inhibition of S-2238 hydrolysis at 148 uM incubated for 5 mins in presence of mouse Py-4-1 cells (reference value: 33.22 +/- 2.93%). The format is cell-free. Also on record: scale not given: the % may be the effect or the level left.

Assay [19] can be described thus: Binding affinity to purified human antithrombin at 64 uM in presence of 37 uM d-myo-inositol 3,4,5,6-tetrakisphosphate by isothermal titration calorimetry.
Assay [20] in a line: Binding affinity to purified human antithrombin at 64 uM by isothermal titration calorimetry.

As to `O=P(O)(O)O[C@@H]1[C@@H](OP(=O)(O)O)[C@H](OP(=O)(O)O)[C@@H](O)[C@@H](O)[C@H]1OP(=O)(O)O`, the result in the assay listed under Homo sapiens [1], in the assay filed under Homo sapiens [5], in the assay filed under Homo sapiens [6] and in the assay listed under Homo sapiens [10] was inactive. The Activity worked out at 97.3% in the assay listed under Homo sapiens [2]; 30% in the assay listed under Homo sapiens [8]; 40% in the assay filed under Homo sapiens [12]; 101% in the assay listed under Homo sapiens [16]; 37.2% in the assay filed under Homo sapiens [18]. Moreover, the K in the assay listed under Homo sapiens [3] turned out to be 87000 M⁻¹ s⁻¹; in the assay filed under Homo sapiens [4], 683000 M⁻¹ s⁻¹; in the assay listed under Homo sapiens [11] it was 2.28e+06 M⁻¹ s⁻¹; in the assay listed under Homo sapiens [13], 23000 M⁻¹ s⁻¹; in the assay listed under Homo sapiens [15], 12000 M⁻¹ s⁻¹; in the assay listed under Homo sapiens [17], 3.28e+06 M⁻¹ s⁻¹. In [7], the fold change (FC) stood at 2.3. In addition, the Kd in assay [9] and in assay [14] was 45 nM in each case.

As for `CO[C@H]1O[C@H](COS(=O)(=O)O)[C@@H](O[C@@H]2O[C@@H](C(=O)O)[C@@H](O[C@H]3O[C@H](COS(=O)(=O)O)[C@@H](O[C@@H]4O[C@H](C(=O)O)[C@@H](O[C@H]5O[C@H](COS(=O)(=O)O)[C@@H](O)[C@H](O)[C@H]5NS(=O)(=O)O)[C@H](O)[C@H]4O)[C@H](OS(=O)(=O)O)[C@H]3NS(=O)(=O)O)[C@H](O)[C@H]2OS(=O)(=O)O)[C@H](O)[C@H]1NS(=O)(=O)O` [FONDAPARINUX SODIUM], the Kd in assay [19] came to 18.8 nM; in assay [20] it was 273 nM.
